Laboratory results: ChEMBL document CHEMBL5058577, “EUbOPEN Chemogenomics Library 2 (Multiplex)” (2022)

Tested on: HEK-293T
Assay: Multiplex assay against HEK293T
Type: toxicity, cell-based
Conditions: human
Outline: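 With compound added, live cells were imaged on a CQ1 microscope at 37°C and 5% CO2; staining with Hoechst33342, BioTracker Green Microtubule Cytoskeleton Dye, MitoTracker Red and Annexin V Alexa Fluor 680 had been done at seeding. The CellPathfinder machine-learning gating scheme split cells into Hoechst high-intensity objects or normal cells, normal cells into healthy, pyknosed or fragmented nuclei, and pyknosed cells into mitotic or apoptotic. The tubulin, mitochondrial-mass and membrane-permeability phenotypes are per cents of healthy-nucleus cells.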

[1] = 12 h, 1 µM, compound concentration 1 uM, replicate 1
[2] = 12 h, 1 µM, compound concentration 1 uM, replicate 2
[3] = 12 h, 10 µM, compound concentration 10 uM, replicate 1
[4] = 12 h, 10 µM, compound concentration 10 uM, replicate 2
[5] = 24 h, 1 µM, compound concentration 1 uM, replicate 1
[6] = 24 h, 1 µM, compound concentration 1 uM, replicate 2
[7] = 24 h, 10 µM, compound concentration 10 uM, replicate 1
[8] = 24 h, 10 µM, compound concentration 10 uM, replicate 2
[9] = 48 h, 1 µM, compound concentration 1 uM, replicate 1
[10] = 48 h, 1 µM, compound concentration 1 uM, replicate 2
[11] = 48 h, 10 µM, compound concentration 10 uM, replicate 1
[12] = 48 h, 10 µM, compound concentration 10 uM, replicate 2

OCCCNc1cc(-c2ccnc(Nc3cccc(Cl)c3)n2)ccn1
Population Apoptotic (%) [1]: 66% | Population Fragmented Nuclei (%) [1]: 9% | Population Healthy Nuclei (%) [1]: 66% | Population Hoechst High Intensity Objects (%) [1]: 14% | Population Membrane Permeable-Phenotype (%) [1]: 0% | Population Mitochondria Different-Phenotype (%) [1]: 82% | Population Mitotic Cells (%) [1]: 33% | Population Normal (%) [1]: 85% | Population Pyknosed Nuclei (%) [1]: 24% | Population Tubulin-Different-Phenotype (%) [1]: 75% | Total Cell Count [1]: 204 | Population Apoptotic (%) [2]: 65% | Population Fragmented Nuclei (%) [2]: 8% | Population Healthy Nuclei (%) [2]: 74% | Population Hoechst High Intensity Objects (%) [2]: 11% | Population Mitochondria Different-Phenotype (%) [2]: 88% | Population Mitotic Cells (%) [2]: 34% | Population Normal (%) [2]: 88% | Population Pyknosed Nuclei (%) [2]: 16% | Population Tubulin-Different-Phenotype (%) [2]: 57% | Total Cell Count [2]: 173 | Population Apoptotic (%) [3]: 78% | Population Fragmented Nuclei (%) [3]: 14% | Population Healthy Nuclei (%) [3]: 55% | Population Hoechst High Intensity Objects (%) [3]: 30% | Population Membrane Permeable-Phenotype (%) [3]: 1% | Population Mitochondria Different-Phenotype (%) [3]: 83% | Population Mitotic Cells (%) [3]: 21% | Population Normal (%) [3]: 69% | Population Pyknosed Nuclei (%) [3]: 30% | Population Tubulin-Different-Phenotype (%) [3]: 80% | Total Cell Count [3]: 249 | Population Apoptotic (%) [4]: 75% | Population Healthy Nuclei (%) [4]: 67% | Population Hoechst High Intensity Objects (%) [4]: 41% | Population Membrane Permeable-Phenotype (%) [4]: 10% | Population Mitochondria Different-Phenotype (%) [4]: 85% | Population Mitotic Cells (%) [4]: 25% | Population Normal (%) [4]: 58% | Population Pyknosed Nuclei (%) [4]: 18% | Population Tubulin-Different-Phenotype (%) [4]: 72% | Total Cell Count [4]: 224 | Population Apoptotic (%) [5]: 91% | Population Fragmented Nuclei (%) [5]: 10% | Population Healthy Nuclei (%) [5]: 66% | Population Hoechst High Intensity Objects (%) [5]: 14% | Population Membrane Permeable-Phenotype (%) [5]: 0% | Population Mitochondria Different-Phenotype (%) [5]: 80% | Population Mitotic Cells (%) [5]: 8% | Population Normal (%) [5]: 85% | Population Pyknosed Nuclei (%) [5]: 22% | Population Tubulin-Different-Phenotype (%) [5]: 61% | Total Cell Count [5]: 228 | Population Apoptotic (%) [6]: 77% | Population Fragmented Nuclei (%) [6]: 13% | Population Healthy Nuclei (%) [6]: 76% | Population Hoechst High Intensity Objects (%) [6]: 15% | Population Mitochondria Different-Phenotype (%) [6]: 86% | Population Mitotic Cells (%) [6]: 22% | Population Normal (%) [6]: 84% | Population Pyknosed Nuclei (%) [6]: 10% | Total Cell Count [6]: 202 | Population Apoptotic (%) [7]: 71% | Population Fragmented Nuclei (%) [7]: 16% | Population Healthy Nuclei (%) [7]: 44% | Population Hoechst High Intensity Objects (%) [7]: 41% | Population Membrane Permeable-Phenotype (%) [7]: 0% | Population Mitochondria Different-Phenotype (%) [7]: 85% | Population Mitotic Cells (%) [7]: 28% | Population Normal (%) [7]: 58% | Population Pyknosed Nuclei (%) [7]: 38% | Population Tubulin-Different-Phenotype (%) [7]: 88% | Total Cell Count [7]: 237 | Population Apoptotic (%) [8]: 78% | Population Fragmented Nuclei (%) [8]: 15% | Population Healthy Nuclei (%) [8]: 54% | Population Hoechst High Intensity Objects (%) [8]: 45% | Population Membrane Permeable-Phenotype (%) [8]: 3% | Population Mitochondria Different-Phenotype (%) [8]: 91% | Population Mitotic Cells (%) [8]: 21% | Population Normal (%) [8]: 54% | Population Pyknosed Nuclei (%) [8]: 29% | Population Tubulin-Different-Phenotype (%) [8]: 82% | Total Cell Count [8]: 207 | Population Apoptotic (%) [9]: 82% | Population Fragmented Nuclei (%) [9]: 12% | Population Healthy Nuclei (%) [9]: 51% | Population Hoechst High Intensity Objects (%) [9]: 18% | Population Membrane Permeable-Phenotype (%) [9]: 1% | Population Mitochondria Different-Phenotype (%) [9]: 88% | Population Mitotic Cells (%) [9]: 17% | Population Normal (%) [9]: 81% | Population Pyknosed Nuclei (%) [9]: 35% | Population Tubulin-Different-Phenotype (%) [9]: 68% | Total Cell Count [9]: 232 | Population Apoptotic (%) [10]: 61% | Population Fragmented Nuclei (%) [10]: 17% | Population Healthy Nuclei (%) [10]: 65% | Population Hoechst High Intensity Objects (%) [10]: 21% | Population Membrane Permeable-Phenotype (%) [10]: 0% | Population Mitochondria Different-Phenotype (%) [10]: 84% | Population Mitotic Cells (%) [10]: 38% | Population Normal (%) [10]: 78% | Population Pyknosed Nuclei (%) [10]: 17% | Population Tubulin-Different-Phenotype (%) [10]: 59% | Total Cell Count [10]: 193 | Population Apoptotic (%) [11]: 71% | Population Fragmented Nuclei (%) [11]: 16% | Population Healthy Nuclei (%) [11]: 46% | Population Hoechst High Intensity Objects (%) [11]: 57% | Population Membrane Permeable-Phenotype (%) [11]: 1% | Population Mitochondria Different-Phenotype (%) [11]: 78% | Population Mitotic Cells (%) [11]: 28% | Population Normal (%) [11]: 42% | Population Pyknosed Nuclei (%) [11]: 37% | Population Tubulin-Different-Phenotype (%) [11]: 76% | Total Cell Count [11]: 262 | Population Apoptotic (%) [12]: 83% | Population Fragmented Nuclei (%) [12]: 25% | Population Hoechst High Intensity Objects (%) [12]: 56% | Population Membrane Permeable-Phenotype (%) [12]: 8% | Population Mitochondria Different-Phenotype (%) [12]: 85% | Population Mitotic Cells (%) [12]: 16% | Population Normal (%) [12]: 43% | Population Pyknosed Nuclei (%) [12]: 28% | Population Tubulin-Different-Phenotype (%) [12]: 79% | Total Cell Count [12]: 238
